# Assay results published in ChEMBL document CHEMBL4665752, “Synthesis and Antifungal Activity of Chromones and Benzoxepines from the Leaves of Ptaeroxylon obliquum” (2020).
# Columns and labels:
# Format in all cases: functional
# [1] = test system: Candida albicans; test: Antifungal activity against Candida albicans ATCC 10231 after 48 hrs by microdilution assay
# How it was run: (§1)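 Broth microdilution in triplicate; compounds in DMSO, serially diluted in sterile distilled water, final 25 to 0.2 μg/mL; fungi kept on Sabouraud dextrose agar, inocula diluted in Sabouraud dextrose broth. p-Iodonitrotetrazolium violet (0.2 mg/mL stock) added as growth indicator; incubation 35 °C, 100% relative humidity. MIC = lowest concentration inhibiting growth, read at 24 and 48 h. Amphotericin B positive, DMSO negative control.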
# [2] = test system: Candida albicans; test: Antifungal activity against Candida albicans ATCC 10231 after 24 hrs by microdilution assay; how it was run: as §1
# [3] = test system: Cryptococcus neoformans; test: Antifungal activity against Cryptococcus neoformans after 48 hrs by microdilution assay; how it was run: as §1
# [4] = test system: Cryptococcus neoformans; test: Antifungal activity against Cryptococcus neoformans after 24 hrs by microdilution assay; how it was run: as §1
MIC [1] [µM],MIC [2] [µM],MIC [3] [µM],MIC [4] [µM],SMILES
11.4,11.4,5.7,5.7,Cc1cc(=O)c2c(O)cc3c(c2o1)CC=C(CO)CO3
11.4,11.4,5.7,5.7,Cc1cc(=O)c2c(O)c3c(cc2o1)OCC(CO)=CC3
13.5,13.5,13.5,13.5,C=CCc1c(O)cc(O)c2c(=O)cc(C)oc12
86.7,86.7,43.3,21.7,C=CCc1c2c(c(O)c(C(C)=O)c1OC)C=CC(C)(C)O2
83.8,41.9,10.5,10.5,C=CCc1c2c(c(O)c3c(=O)cc(C)oc13)C=CC(C)(C)O2
22.5,11.2,11.2,11.2,COc1cc2c(c(OC)c1C(C)=O)CC=C(CO)CO2
9.9,9.9,9.9,9.9,CC(=O)OCC1=CCc2c(cc(O)c3c(=O)cc(C)oc23)OC1
19.8,19.8,4.9,4.9,CC(=O)OCC1=CCc2c(cc3oc(C)cc(=O)c3c2O)OC1
0.84,0.42,0.42,0.42,C[C@@H]1[C@H](O)[C@@H](C)/C=C/C=C/C=C/C=C/C=C/C=C/C=C/[C@H](O[C@@H]2O[C@H](C)[C@@H](O)[C@H](N)[C@@H]2O)C[C@@H]2O[C@](O)(C[C@@H](O)C[C@@H](O)[C@H](O)CC[C@@H](O)C[C@@H](O)CC(=O)O[C@H]1C)C[C@H](O)[C@H]2C(=O)O [AMPHOTERICIN B]
16.3,16.3,16.3,16.3,Cc1cc(=O)c2c(O)cc(O)cc2o1 [NOREUGENIN]
